The results in this text go back to ChEMBL document CHEMBL2086363, “Lipophilic Isosteres of a π-π Stacking Interaction: New Inhibitors of the Bcl-2-Bak Protein-Protein Interaction” (ACS Med Chem Lett, 2012).

The target in data set [1] is Apoptosis regulator Bcl-2/Bcl-2 homologous antagonist/killer (Homo sapiens, UniProt P10415). The data set can be described thus: Inhibition of Bcl2-BAK interaction after 1 hr by surface plasmon resonance assay. It counts as protein assay. A digest of the protocol: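 SPR measurement of Bcl-2–Bak binding inhibition. Each value is the average of at least two measurements, with duplicate EC50 values generated in each assay.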

Data set [2] can be described thus: Half life in Sprague-Dawley rat at 1 mg/kg, iv and 10 mg/kg, po. It counts as ADME, organism-based. The following applies: in vivo.
A further data set addresses MCL1-BAK1 complex (Homo sapiens, UniProt Q07820). The data set can be described thus: Inhibition of Mcl1-BAK interaction. It counts as protein-complex assay.
Data set [3] in a line: Volume of distribution at steady state in Sprague-Dawley rat at 1 mg/kg, iv and 10 mg/kg, po. The following applies: in vivo, read-out: Vdss. It counts as ADME, organism-based.
Data set [4] can be described thus: Clearance in Sprague-Dawley rat at 1 mg/kg, iv and 10 mg/kg, po. In kind it is ADME, organism-based. The following applies: in vivo.
Another data set deals with Bcl-xL/BAK (Homo sapiens, UniProt Q07817). The data set is described as follows: Inhibition of Bcl-XL-BAK interaction. It counts as protein assay.
Data set [5] is described as follows: Selectivity ratio of EC50 for Bcl-XL-BAK interaction to EC50 for Bcl2-BAK interaction.
Data set [6] is described as follows: Oral bioavailability in Sprague-Dawley rat at 10 mg/kg. It counts as ADME, organism-based. The following applies: in vivo.

SMILES strings stand for the structures.

In general, EC50 refers to the concentration at which the effect is half-maximal. A higher EC50 goes with lower potency in that assay. The half-life is how long it takes for the measured level to halve. A high value points to slow decline. The IC50 is the point on the concentration scale where inhibition reaches its midpoint. Usually bioavailability stands for dose-corrected exposure relative to a reference, in per cent.

Apoptosis regulator Bcl-2/Bcl-2 homologous antagonist/killer, sequence (P10415 whole entry): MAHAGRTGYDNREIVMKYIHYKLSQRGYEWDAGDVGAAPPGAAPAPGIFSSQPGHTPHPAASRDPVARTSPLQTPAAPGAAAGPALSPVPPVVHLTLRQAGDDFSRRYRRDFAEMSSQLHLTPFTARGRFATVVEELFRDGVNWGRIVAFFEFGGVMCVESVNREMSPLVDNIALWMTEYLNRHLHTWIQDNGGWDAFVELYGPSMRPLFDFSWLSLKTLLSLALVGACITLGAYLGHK
Apoptosis regulator Bcl-2/Bcl-2 homologous antagonist/killer, sequence (Q16611 whole entry, further chain): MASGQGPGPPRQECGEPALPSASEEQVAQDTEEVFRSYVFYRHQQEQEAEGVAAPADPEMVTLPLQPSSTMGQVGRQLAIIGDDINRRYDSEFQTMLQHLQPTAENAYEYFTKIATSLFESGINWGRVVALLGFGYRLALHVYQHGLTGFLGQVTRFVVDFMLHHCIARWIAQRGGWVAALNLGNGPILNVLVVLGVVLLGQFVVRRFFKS
MCL1-BAK1 complex, sequence (Q07820 whole entry): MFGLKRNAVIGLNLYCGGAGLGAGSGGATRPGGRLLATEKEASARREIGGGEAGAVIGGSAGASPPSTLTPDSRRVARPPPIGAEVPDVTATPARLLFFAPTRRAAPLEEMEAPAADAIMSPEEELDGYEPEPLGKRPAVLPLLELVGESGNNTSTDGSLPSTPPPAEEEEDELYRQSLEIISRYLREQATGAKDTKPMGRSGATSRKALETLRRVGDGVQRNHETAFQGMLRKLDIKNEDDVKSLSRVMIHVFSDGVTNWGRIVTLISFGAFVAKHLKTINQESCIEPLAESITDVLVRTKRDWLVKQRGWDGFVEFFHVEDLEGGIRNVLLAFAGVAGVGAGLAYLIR
MCL1-BAK1 complex, sequence (Q16611 whole entry, further chain): as the sequence (Q16611 whole entry, further chain) above
Bcl-xL/BAK, sequence (Q07817 whole entry): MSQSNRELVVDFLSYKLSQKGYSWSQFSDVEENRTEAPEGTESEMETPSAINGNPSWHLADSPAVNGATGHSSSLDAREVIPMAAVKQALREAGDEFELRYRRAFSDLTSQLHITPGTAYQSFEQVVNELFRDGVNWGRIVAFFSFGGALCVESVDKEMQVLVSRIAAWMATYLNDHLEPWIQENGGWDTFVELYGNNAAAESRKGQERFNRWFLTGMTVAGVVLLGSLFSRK
Bcl-xL/BAK, sequence (Q16611 whole entry, further chain): as the sequence (Q16611 whole entry, further chain) above

On to `O=C(NS(=O)(=O)CC12CC3CC(CC(C3)C1)C2)c1ccc(N2CCN(Cc3ccccc3-c3ccc(Cl)cc3)CC2)cc1`, for which the values for the concentration giving a half-maximal response (EC50) (in data set [1]; at Bcl-xL/BAK) were 670 nM and 2850 nM, respectively. The same compound gave a half-life in data set [2] of 1.3 h. In addition, the half-maximal inhibitory concentration (IC50) against MCL1-BAK1 complex is above 50000 nM. Besides, in data set [3], the Vd came out at 0.7 L/kg. The compound also had a clearance in data set [4] of 6 mL/min/kg. In data set [5], the Ratio EC50 was determined as 4.3. The same compound showed a bioavailability in data set [6] of 66%.
In data set [1], `CC1(C)[C@@]2(C)CC[C@H](CS(=O)(=O)NC(=O)c3ccc(N4CCN(Cc5ccccc5-c5ccc(Cl)cc5)CC4)cc3)[C@]1(C)C2` displayed a 50% effective concentration (EC50) of 560 nM. Besides, the IC50 against MCL1-BAK1 complex was above 50000 nM.
`O=C(NS(=O)(=O)CC12CC3CC(C1)CC(OCCN1CCOCC1)(C3)C2)c1ccc(N2CCN(Cc3ccccc3-c3ccc(Cl)cc3)CC2)cc1` came in with an EC50 in data set [1] of 310 nM.
`CC(C)(C)C(=O)NC12CC3CC(CC(CS(=O)(=O)NC(=O)c4ccc(N5CCN(Cc6ccccc6-c6ccc(Cl)cc6)CC5)cc4)(C3)C1)C2`: the midpoint of the response in data set [1], the EC50, lay at 520 nM.
Turning to `CCS(=O)(=O)NC(=O)c1ccc(N2CCN(Cc3ccccc3-c3ccc(Cl)cc3)CC2)cc1`, the concentration for a half-maximal effect (EC50) in data set [1] is 5310 nM. The compound also registered an IC50 on MCL1-BAK1 complex above 50000 nM.
Consider `O=C(NS(=O)(=O)CC12CC3CC(CC1C3)C2)c1ccc(N2CCN(Cc3ccccc3-c3ccc(Cl)cc3)CC2)cc1`, for which the midpoint of the response in data set [1], the EC50, lay at 2660 nM. The compound also displayed an IC50 against MCL1-BAK1 complex above 50000 nM.
For `O=C(NS(=O)(=O)CC12CC3CCC(CC(C3)C1)C2)c1ccc(N2CCN(Cc3ccccc3-c3ccc(Cl)cc3)CC2)cc1`, the EC50 in data set [1] turned out to be 120 nM; on Bcl-xL/BAK, 220 nM. This compound had a half-inhibitory concentration (IC50) at MCL1-BAK1 complex above 50000 nM.
In data set [1], `O=C(NS(=O)(=O)NC12CC3CC(CC(C3)C1)C2)c1ccc(N2CCN(Cc3ccccc3-c3ccc(Cl)cc3)CC2)cc1` came in with a concentration giving a half-maximal response (EC50) of 2100 nM. Also, the IC50 at MCL1-BAK1 complex was above 50000 nM.
For `CC1(C)C2CC[C@@]1(CS(=O)(=O)NC(=O)c1ccc(N3CCN(Cc4ccccc4-c4ccc(Cl)cc4)CC3)cc1)C(=O)C2` the same measures were 1470 nM and above 50000 nM.
Take `O=C(NS(=O)(=O)CCC12CC3CC(CC(C3)C1)C2)c1ccc(N2CCN(Cc3ccccc3-c3ccc(Cl)cc3)CC2)cc1`: the EC50 in data set [1] was found to be 2810 nM. This compound also yielded a half-inhibitory concentration (IC50) at MCL1-BAK1 complex above 50000 nM.
In data set [1], `CC(C)(C)S(=O)(=O)NC(=O)c1ccc(N2CCN(Cc3ccccc3-c3ccc(Cl)cc3)CC2)cc1` returned an EC50 above 16000 nM. Further, the 50% inhibitory concentration (IC50) against MCL1-BAK1 complex was above 50000 nM.
With `O=C(NS(=O)(=O)CC12CC3CC(CC(F)(C3)C1)C2)c1ccc(N2CCN(Cc3ccccc3-c3ccc(Cl)cc3)CC2)cc1`, the EC50 in data set [1] stood at 480 nM.
As to `O=C(NS(=O)(=O)CC12CC3CC(CC(O)(C3)C1)C2)c1ccc(N2CCN(Cc3ccccc3-c3ccc(Cl)cc3)CC2)cc1`, it took 300 nM to reach a half-maximal effect in data set [1] (EC50). The compound also had a half-life in data set [2] of 1.3 h. In addition, the Vd in data set [3] came out at 1.2 L/kg. Besides, in data set [4], the clearance was 16 mL/min/kg. Moreover, the bioavailability in data set [6] was above 100%.
In data set [1], `O=C(NS(=O)(=O)C12CC3CC(CC(C3)C1)C2)c1ccc(N2CCN(Cc3ccccc3-c3ccc(Cl)cc3)CC2)cc1` returned an EC50 above 16000 nM. Besides, the 50% inhibitory concentration (IC50) on MCL1-BAK1 complex is above 50000 nM.
Compound `CS(=O)(=O)NC(=O)c1ccc(N2CCN(Cc3ccccc3-c3ccc(Cl)cc3)CC2)cc1` returned an EC50 in data set [1] of 8620 nM. The same compound displayed a concentration for half-maximal inhibition (IC50) against MCL1-BAK1 complex above 50000 nM.
As to `O=C(NS(=O)(=O)CC12CC3CC(CC(Br)(C3)C1)C2)c1ccc(N2CCN(Cc3ccccc3-c3ccc(Cl)cc3)CC2)cc1`, the concentration for a half-maximal effect (EC50) in data set [1] was 670 nM.
Take `CC1(C)C2CC[C@]1(CS(=O)(=O)NC(=O)c1ccc(N3CCN(Cc4ccccc4-c4ccc(Cl)cc4)CC3)cc1)C(=O)C2`: the EC50 in data set [1] is 1020 nM. The compound further showed an IC50 at MCL1-BAK1 complex above 50000 nM.
Turning to `O=C(NS(=O)(=O)CC12CC3CC(C1)CC(c1ccccc1)(C3)C2)c1ccc(N2CCN(Cc3ccccc3-c3ccc(Cl)cc3)CC2)cc1`, the EC50 in data set [1] worked out at 1970 nM.
For the compound `CC1(C)[C@]2(C)CC[C@@H](CS(=O)(=O)NC(=O)c3ccc(N4CCN(Cc5ccccc5-c5ccc(Cl)cc5)CC4)cc3)[C@@]1(C)C2`, the results for the EC50 (in data set [1]; at Bcl-xL/BAK) were 420 nM and 580 nM, respectively. The compound also displayed a half-inhibitory concentration (IC50) on MCL1-BAK1 complex above 50000 nM.
As for `O=C(NS(=O)(=O)CC12CC3CC(C1)CC(NC(=O)C1CC1)(C3)C2)c1ccc(N2CCN(Cc3ccccc3-c3ccc(Cl)cc3)CC2)cc1`, in data set [1], the response was half-maximal at 210 nM (EC50).
The same measure, in the same setting: the result for `CC(=O)NC12CC3CC(CC(CS(=O)(=O)NC(=O)c4ccc(N5CCN(Cc6ccccc6-c6ccc(Cl)cc6)CC5)cc4)(C3)C1)C2` reads 230 nM; that for `CC(C)C(=O)NC12CC3CC(CC(CS(=O)(=O)NC(=O)c4ccc(N5CCN(Cc6ccccc6-c6ccc(Cl)cc6)CC5)cc4)(C3)C1)C2`, 160 nM; that for `CC12CC3CC(C1)CC(CS(=O)(=O)NC(=O)c1ccc(N4CCN(Cc5ccccc5-c5ccc(Cl)cc5)CC4)cc1)(C3)C2`, 1100 nM.
